What all share (format): cell-based
One test has as its target EGFR (Homo sapiens, UniProt P00533). The experiment in a line: EGFR degradation, immunoblot of treated cells. The note with it: Figure S2, cell line not given. Background: In western blotting, separated proteins are transferred to a membrane and probed.
A further test concerns the target exon 19 del EGFR (Homo sapiens, UniProt P00533, DEL746-750). The test can be described thus: Exon 19 deletion EGFR degradation, immunoblot in HCC827 cells. The note with it: 24 hours. A digest of the protocol:
(§1)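 Cells cultured in RPMI-1640 with 10% FBS and 1% penicillin-streptomycin at 37°C, 5% CO2. They were treated for 24 hours with increasing concentrations of a gefitinib-based PROTAC. Cells were lysed in Tris pH 7.5/NP-40/deoxycholate buffer with phosphatase and protease inhibitors, then cleared at 16,000 × g. Protein was normalised by BCA, resolved by 8% SDS-PAGE, blotted to nitrocellulose, detected by ECL and quantified by densitometry.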

Another test deals with L858R EGFR (Homo sapiens, UniProt P00533, L858R). The test can be described thus: L858R EGFR degradation, immunoblot in H3255 cells. The following applies: 24 hours. The gist of the method:
as §1

Structures are written as SMILES.

On to `COc1cc2ncnc(Nc3ccc(F)c(Cl)c3)c2cc1OCCCCCOCCOCCC(=O)N[C@H](C(=O)N1C[C@H](O)C[C@H]1C(=O)NCc1ccc(-c2scnc2C)cc1)C(C)(C)C` [Compound 3], for which, on EGFR, the “WT EGFR degradation” value was “sparing the WT EGFR”. Moreover, the “degradation of exon-19 deletion EGFR” value at exon 19 del EGFR was “enabled the degradation”. Besides, the “degradation of L858R EGFR” value on L858R EGFR was “enabled the degradation”.

(Values after article PMC5831399 (Cell chemical biology, 2017).)
